According to ChEMBL document CHEMBL3272259, “Nitroimidazoles with antibacterial activity against Neisseria gonorrhoeae” (1977):
Converted amounts (≈) assume the structure as drawn. The source made the active and inactive calls. The calls are words filed in the database; no cut-off is given here.

Assays:
Tritrichomonas foetus = assay: Antibacterial activity against Tritrichomonas foetus 1002-96-27 after 48 hrs by ten-fold serial dilution method; assay type: functional; conditions: 1002-96-27, 48 h
How it was run: (§1)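 Trichomonads were cultured in Diamond medium with 5% serum and incubated 48 h at 37 °C. Cultures were examined microscopically for motile cells, and the MIC (µg/mL) is the lowest concentration giving no motile organisms.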

Pentatrichomonas hominis = assay: Antibacterial activity against Pentatrichomonas hominis ATCC 30000 after 48 hrs by ten-fold serial dilution method; assay type: functional; conditions: ATCC 30000, 48 h; how it was run: as §1
Neisseria gonorrhoeae = assay: Antibacterial activity against Neisseria gonorrhoeae ATCC 19424 after 48 hrs by ten-fold serial dilution method; assay type: functional; conditions: ATCC 19424, 48 h
How it was run: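 Tested on chocolate agar made from GC agar base with hemoglobin and Supplement C, incubated 48 h at 37 °C. Plates were checked visually, and the MIC (µg/mL) is the lowest concentration with no visible growth.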

Clostridium perfringens = assay: Antibacterial activity against Clostridium perfringens ATCC 13124 after 24 hrs by ten-fold serial dilution method; assay type: functional; conditions: ATCC 13124, 24 h
How it was run: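 Grown in Fluid Thioglycollate Broth and incubated 24 h at 37 °C. Growth was checked by eye after incubation. MIC was taken as the lowest concentration, in μg/mL, that prevented visible growth.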

Trichomonas vaginalis = assay: Antibacterial activity against Trichomonas vaginalis ATCC 30001 after 48 hrs by ten-fold serial dilution method; assay type: functional; conditions: ATCC 30001, 48 h; how it was run: as §1
Bacteroides fragilis = assay: Antibacterial activity against Bacteroides fragilis ATCC 23745 after 24 hrs by ten-fold serial dilution method; assay type: functional; conditions: ATCC 23745, 24 h
How it was run: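 Grown in Fluid Thioglycollate Broth and incubated 24 h at 37 °C. Growth was read by eye, and the MIC (µg/mL) is the lowest concentration that prevented visible growth.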

Candida albicans = assay: Antifungal activity against Candida albicans; assay type: functional, organism-based

SMILES	MIC (Tritrichomonas foetus) [µg/mL]	MIC (Pentatrichomonas hominis) [µg/mL]	MIC (Neisseria gonorrhoeae) [µg/mL]	MIC (Clostridium perfringens) [µg/mL]	MIC (Trichomonas vaginalis) [µg/mL]	MIC (Bacteroides fragilis) [µg/mL]	Activity (Candida albicans)
Cn1ccnc1SCCOc1ccc(C#N)cc1 [listing 1 of 2 here]	> 100	> 100	> 100	> 100	> 100	> 100	–
Br.Cn1ccnc1SCCOc1ccc([N+](=O)[O-])cc1	> 100	> 100	100	> 100	> 100	> 100	inactive
Cn1c([N+](=O)[O-])cnc1[S+]([O-])CCOc1ccc(C#N)cc1 (stereo unspecified)	100 (≈ 312 µM)	100 (≈ 312 µM)	100 (≈ 312 µM)	> 100	10 (≈ 31.2 µM)	100 (≈ 312 µM)	inactive
Cn1c([N+](=O)[O-])cnc1SCCCCCCCCCCCC(=O)O	10 (≈ 28 µM)	10 (≈ 28 µM)	> 100	> 100	10 (≈ 28 µM)	100 (≈ 280 µM)	inactive
Cn1c([N+](=O)[O-])cnc1SCCCCCCCCCCCCCCCC(=O)O	100 (≈ 242 µM)	100 (≈ 242 µM)	> 100	> 100	100 (≈ 242 µM)	> 100	inactive
Cn1cc([N+](=O)[O-])nc1SCCCCCCC(=O)O	100 (≈ 348 µM)	100 (≈ 348 µM)	> 100	> 100	100 (≈ 348 µM)	> 100	inactive
Cn1c([N+](=O)[O-])cnc1SCCOc1ccc(C(=O)O)cc1 [listing 1 of 2 here]	–	–	–	–	–	–	inactive
CCOC(=O)c1ccc(OCCCCSc2nccn2C)cc1 [listing 1 of 2 here]	> 100	> 100	> 100	> 100	> 100	> 100	–
Cn1c([N+](=O)[O-])cnc1[S+]([O-])CCOc1ccc(C(=O)O)cc1 (stereo unspecified)	100 (≈ 295 µM)	100 (≈ 295 µM)	100 (≈ 295 µM)	100 (≈ 295 µM)	100 (≈ 295 µM)	100 (≈ 295 µM)	inactive
Cn1c([N+](=O)[O-])cnc1[S+]([O-])CCCCC(=O)O (stereo unspecified)	> 100	100 (≈ 363 µM)	100 (≈ 363 µM)	> 100	100 (≈ 363 µM)	100 (≈ 363 µM)	inactive
Cn1c([N+](=O)[O-])cnc1SCCCOc1ccc(C(=O)O)cc1	10 (≈ 29.6 µM)	1 (≈ 2.96 µM)	1 (≈ 2.96 µM)	10 (≈ 29.6 µM)	1 (≈ 2.96 µM)	1 (≈ 2.96 µM)	inactive
CCOC(=O)c1ccc(OCCCCSc2nccn2C)cc1 [listing 2 of 2 here]	–	–	–	–	–	–	inactive
CCOC(=O)c1ccc(OCCCCCCSc2ncc([N+](=O)[O-])n2C)c([N+](=O)[O-])c1	100 (≈ 221 µM)	10 (≈ 22.1 µM)	> 100	100 (≈ 221 µM)	10 (≈ 22.1 µM)	10 (≈ 22.1 µM)	inactive
Cn1ccnc1SCCOc1ccc(C#N)cc1 [listing 2 of 2 here]	–	–	–	–	–	–	inactive
Cn1c([N+](=O)[O-])cnc1SCCCCCCCOc1ccccc1[N+](=O)[O-]	100 (≈ 254 µM)	100 (≈ 254 µM)	> 100	> 100	100 (≈ 254 µM)	> 100	inactive
COC(=O)CCCCCCCCCCS(=O)(=O)c1ncc([N+](=O)[O-])n1C	> 100	> 100	> 100	> 100	> 100	> 100	inactive
Cn1c([N+](=O)[O-])cnc1[S+]([O-])CCCCCCCOc1ccccc1[N+](=O)[O-] (stereo unspecified)	100 (≈ 244 µM)	100 (≈ 244 µM)	> 100	> 100	100 (≈ 244 µM)	100 (≈ 244 µM)	inactive
COC(=O)CCCCCCCCCC[S+]([O-])c1ncc([N+](=O)[O-])n1C (stereo unspecified)	100 (≈ 268 µM)	100 (≈ 268 µM)	100 (≈ 268 µM)	> 100	100 (≈ 268 µM)	> 100	inactive
CCOC(=O)c1ccc(OCCCCCCCCCCSc2ncc([N+](=O)[O-])n2C)c([N+](=O)[O-])c1	10 (≈ 19.7 µM)	10 (≈ 19.7 µM)	> 100	> 100	10 (≈ 19.7 µM)	10 (≈ 19.7 µM)	inactive
Br.Cn1ccnc1SCCOc1ccc(C#N)cc1	> 100	> 100	> 100	> 100	> 100	> 100	–
Br.Cn1ccnc1SCCCCCCCCCCC(=O)O	> 100	> 100	> 100	> 100	> 100	> 100	inactive

SMILES	MIC (Tritrichomonas foetus) [µg/mL]	MIC (Pentatrichomonas hominis) [µg/mL]	MIC (Neisseria gonorrhoeae) [µg/mL]	MIC (Clostridium perfringens) [µg/mL]	MIC (Trichomonas vaginalis) [µg/mL]	MIC (Bacteroides fragilis) [µg/mL]	Activity (Candida albicans)
Cn1c([N+](=O)[O-])cnc1[S+]([O-])CCCCCCCCCCC(=O)O (stereo unspecified)	100 (≈ 278 µM)	100 (≈ 278 µM)	100 (≈ 278 µM)	> 100	10 (≈ 27.8 µM)	> 100	inactive
Cn1c([N+](=O)[O-])cnc1SCCCCCCOc1ccc(C(=O)O)cc1	1 (≈ 2.64 µM)	1 (≈ 2.64 µM)	0.1 (≈ 0.264 µM)	10 (≈ 26.4 µM)	1 (≈ 2.64 µM)	1 (≈ 2.64 µM)	inactive
Cn1c([N+](=O)[O-])cnc1SCCOc1ccc(C#N)cc1	1 (≈ 3.29 µM)	1 (≈ 3.29 µM)	100 (≈ 329 µM)	100 (≈ 329 µM)	1 (≈ 3.29 µM)	–	inactive
Br.CCOC(=O)c1ccc(OCCCCSc2nccn2C)cc1	100	100	> 100	> 100	100	> 100	–
Cn1c([N+](=O)[O-])cnc1SCCOc1ccc(C(=O)[O-])cc1.[Na+]	10	1	1	10	1	1	–
Cn1c([N+](=O)[O-])cnc1S(=O)(=O)CCCCC(=O)O	> 100	100 (≈ 343 µM)	100 (≈ 343 µM)	> 100	100 (≈ 343 µM)	100 (≈ 343 µM)	inactive
Cn1c([N+](=O)[O-])cnc1[S+]([O-])CCC(=O)O (stereo unspecified)	10 (≈ 40.4 µM)	10 (≈ 40.4 µM)	> 100	100 (≈ 404 µM)	10 (≈ 40.4 µM)	10 (≈ 40.4 µM)	inactive
Cn1c([N+](=O)[O-])cnc1SCCCCC(=O)O	1 (≈ 3.86 µM)	1 (≈ 3.86 µM)	1 (≈ 3.86 µM)	–	1 (≈ 3.86 µM)	1 (≈ 3.86 µM)	inactive
Cc1ncc([N+](=O)[O-])n1CCO [METRONIDAZOLE]	1 (≈ 5.84 µM)	1 (≈ 5.84 µM)	> 100	10 (≈ 58.4 µM)	10 (≈ 58.4 µM)	1 (≈ 5.84 µM)	inactive
COC(=O)CCCCCCCCCCSc1ncc([N+](=O)[O-])n1C	> 100	> 100	> 100	> 100	> 100	> 100	inactive
Cn1c([N+](=O)[O-])cnc1SCCOc1ccc([N+](=O)[O-])cc1	100 (≈ 308 µM)	1 (≈ 3.08 µM)	> 100	100 (≈ 308 µM)	10 (≈ 30.8 µM)	100 (≈ 308 µM)	inactive
Cn1ccnc1SCCOc1ccc(C(=O)O)cc1	> 100	> 100	> 100	> 100	> 100	> 100	inactive
Cn1c([N+](=O)[O-])cnc1SCCCCCC(=O)O	1 (≈ 3.66 µM)	1 (≈ 3.66 µM)	0.1 (≈ 0.366 µM)	10 (≈ 36.6 µM)	1 (≈ 3.66 µM)	100 (≈ 366 µM)	inactive
Cn1c([N+](=O)[O-])cnc1SCCOc1ccc(Br)cc1	10 (≈ 27.9 µM)	10 (≈ 27.9 µM)	> 100	> 100	10 (≈ 27.9 µM)	100 (≈ 279 µM)	inactive
Cn1c([N+](=O)[O-])cnc1SCCCCCCCC(=O)O	1 (≈ 3.32 µM)	1 (≈ 3.32 µM)	0.1 (≈ 0.332 µM)	0.1 (≈ 0.332 µM)	1 (≈ 3.32 µM)	10 (≈ 33.2 µM)	inactive
Cn1c([N+](=O)[O-])cnc1SCCCCOc1ccc(C(=O)O)cc1	1 (≈ 2.85 µM)	1 (≈ 2.85 µM)	100 (≈ 285 µM)	10 (≈ 28.5 µM)	1 (≈ 2.85 µM)	10 (≈ 28.5 µM)	inactive
Br.Cn1ccnc1SCCOc1ccc(Br)cc1	> 100	> 100	100	> 100	> 100	100	inactive
Cn1ccnc1SCCCCC(=O)O	> 100	> 100	> 100	> 100	> 100	> 100	inactive
Br.Cn1ccnc1SCCCCOc1ccccc1	> 100	> 100	100	> 100	> 100	> 100	inactive
Cn1c([N+](=O)[O-])cnc1SCCOc1ccc(C(=O)O)cc1 [listing 2 of 2 here]	1 (≈ 3.09 µM)	1 (≈ 3.09 µM)	1 (≈ 3.09 µM)	10 (≈ 30.9 µM)	1 (≈ 3.09 µM)	10 (≈ 30.9 µM)	–
